Measured values: ChEMBL document CHEMBL1157638, “Fluorescent epigenetic small molecule induces expression of the tumor suppressor ras-association domain family 1A and inhibits human prostate xenograft” (J Med Chem, 2010)
Active and inactive are the calls of the source. The calls are words filed in the database; no cut-off is given here.

Columns and labels:
[1] = tested on: ACHN; assay: Growth inhibition of human ACHN cells assessed as cell growth at 10 nM relative to untreated control; format: functional; conditions: read-out: Activity
[2] = tested on: OVCAR-8; assay: Growth inhibition of human OVCAR8 cells; format: functional
[3] = tested on: IGROV-1; assay: Growth inhibition of human IGROV1 cells assessed as cell growth at 100 nM relative to untreated control; format: functional; conditions: read-out: Activity
[4] = tested on: SNB-19; assay: Growth inhibition of human SNB19 cells; format: functional
[5] = tested on: SF-295; assay: Growth inhibition of human SF295 cells assessed as cell growth at 100 nM relative to untreated control; format: functional; conditions: read-out: Activity
[6] = Growth inhibition of human […] cells assessed as cell growth at 1 uM relative to untreated control; format: functional; conditions: read-out: Activity
[7] = tested on: NCI/ADR-RES; assay: Growth inhibition of human NCI/ADR-RES cells assessed as cell growth at 1 nM relative to untreated control; format: functional; conditions: read-out: Activity
[8] = tested on: SN12C; assay: Growth inhibition of human SN12C cells assessed as cell growth at 10 uM relative to untreated control; format: functional; conditions: read-out: Activity
[9] = tested on: U-251; assay: Growth inhibition of human U251 cells assessed as cell growth at 100 nM relative to untreated control; format: functional; conditions: read-out: Activity
[10] = tested on: SNB-19; assay: Growth inhibition of human SNB19 cells assessed as cell growth at 1 nM relative to untreated control; format: functional; conditions: read-out: Activity
[11] = Growth inhibition of human Hs 578T cells assessed as cell growth at 1 nM relative to untreated control; format: functional; conditions: read-out: Activity
[12] = tested on: SF-539; assay: Growth inhibition of human SF539 cells; format: functional; conditions: read-out: LC50 (the source's name)
[13] = tested on: NCI-H522; assay: Growth inhibition of human NCI-H522 cells assessed as cell growth at 1 nM relative to untreated control; format: functional; conditions: read-out: Activity
[14] = tested on: LOX IMVI; assay: Growth inhibition of human LOXIMVI cells assessed as cell growth at 100 nM relative to untreated control; format: functional; conditions: read-out: Activity
[15] = tested on: EKVX; assay: Growth inhibition of human EKVX cells assessed as cell growth at 1 uM relative to untreated control; format: functional; conditions: read-out: Activity
Outline: (§1)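 Run externally at the National Cancer Institute as a 59-cell-line panel screen, with concentrations up to 100 μM. Growth was scored relative to control, where negative growth or total cell kill was possible. Data are in the Supporting Information.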

[16] = tested on: HCT-116; assay: Growth inhibition of human HCT116 cells assessed as cell growth at 1 nM relative to untreated control; format: functional; conditions: read-out: Activity; outline: as §1
[17] = Growth inhibition of human […] cells assessed as cell growth at 1 nM relative to untreated control; format: functional; conditions: read-out: Activity
[18] = tested on: PC-3; assay: Growth inhibition of human PC3 cells; format: functional
[19] = tested on: SK-MEL-28; assay: Growth inhibition of human SK-MEL-28 cells assessed as cell growth at 1 nM relative to untreated control; format: functional; conditions: read-out: Activity
[20] = tested on: SK-MEL-2; assay: Growth inhibition of human SK-MEL-2 cells assessed as cell growth at 10 nM relative to untreated control; format: functional; conditions: read-out: Activity
[21] = tested on: SK-MEL-2; assay: Growth inhibition of human SK-MEL-2 cells; format: functional
[22] = tested on: NCI-H522; assay: Growth inhibition of human NCI-H522 cells assessed as cell growth at 100 nM relative to untreated control; format: functional; conditions: read-out: Activity
[23] = tested on: OVCAR-8; assay: Growth inhibition of human OVCAR8 cells assessed as cell growth at 1 nM relative to untreated control; format: functional; conditions: read-out: Activity
[24] = tested on: M14; assay: Growth inhibition of human M14 cells; format: functional
[25] = tested on: MOLT-4; assay: Growth inhibition of human MOLT4 cells assessed as cell growth at 1 nM relative to untreated control; format: functional; conditions: read-out: Activity
[26] = tested on: HL-60(TB); assay: Growth inhibition of human HL-60(TB) cells assessed as cell growth at 100 nM relative to untreated control; format: functional; conditions: read-out: Activity
[27] = tested on: PC-3; assay: Decrease in DNA synthesis in human PC3 cells at 5 uM after 24 hrs by BrdU incorporation assay; format: functional, cell-based
Outline: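 PC-3 cells were seeded at 2 × 10⁴ cells/well and exposed to 5 μM compound or DMSO for 24 h. BrdU incorporation was read by chemiluminescent cell proliferation ELISA on a luminometer. Background without anti-BrdU-peroxidase was subtracted and values were normalized to untreated control. Values are mean ± SEM.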

[28] = tested on: UACC-62; assay: Growth inhibition of human UACC62 cells assessed as cell growth at 1 uM relative to untreated control; format: functional; conditions: read-out: Activity
[29] = tested on: HCC 2998; assay: Growth inhibition of human HCC2998 cells assessed as cell growth at 10 nM relative to untreated control; format: functional; conditions: read-out: Activity; outline: as §1
[30] = tested on: NCI-H322M; assay: Growth inhibition of human NCI-H322M cells; format: functional
[31] = tested on: M14; assay: Growth inhibition of human M14 cells assessed as cell growth at 10 uM relative to untreated control; format: functional; conditions: read-out: Activity
[32] = tested on: NCI/ADR-RES; assay: Growth inhibition of human NCI/ADR-RES cells; format: functional
[33] = tested on: MOLT-4; assay: Growth inhibition of human MOLT4 cells assessed as cell growth at 1 uM relative to untreated control; format: functional; conditions: read-out: Activity
[34] = tested on: SNB-19; assay: Growth inhibition of human SNB19 cells assessed as cell growth at 1 uM relative to untreated control; format: functional; conditions: read-out: Activity
[35] = tested on: HCT-15; assay: Growth inhibition of human HCT15 cells assessed as cell growth at 1 nM relative to untreated control; format: functional; conditions: read-out: Activity; outline: as §1
[36] = Growth inhibition of human Hs 578T cells; format: functional
[37] = tested on: KM12; assay: Growth inhibition of human KM12 cells assessed as cell growth at 10 uM relative to untreated control; format: functional; conditions: read-out: Activity
[38] = tested on: SNB-75; assay: Growth inhibition of human SNB75 cells assessed as cell growth at 100 nM relative to untreated control; format: functional; conditions: read-out: Activity
[39] = tested on: HT-29; assay: Growth inhibition of human HT-29 cells assessed as cell growth at 1 uM relative to untreated control; format: functional; conditions: read-out: Activity
[40] = tested on: MDA-MB-435; assay: Growth inhibition of human MDA-MB-435 cells assessed as cell growth at 10 nM relative to untreated control; format: functional; conditions: read-out: Activity
[41] = tested on: NCI-H460; assay: Growth inhibition of human NCI-H460 cells assessed as cell growth at 10 uM relative to untreated control; format: functional; conditions: read-out: Activity
[42] = tested on: M14; assay: Growth inhibition of human M14 cells assessed as cell growth at 100 nM relative to untreated control; format: functional; conditions: read-out: Activity
[43] = tested on: TK-10; assay: Growth inhibition of human TK10 cells assessed as cell growth at 10 uM relative to untreated control; format: functional; conditions: read-out: Activity
[44] = tested on: EKVX; assay: Growth inhibition of human EKVX cells assessed as cell growth at 100 nM relative to untreated control; format: functional; conditions: read-out: Activity; outline: as §1
[45] = tested on: HL-60(TB); assay: Growth inhibition of human HL-60(TB) cells assessed as cell growth at 1 nM relative to untreated control; format: functional; conditions: read-out: Activity
[46] = tested on: NCI-H460; assay: Growth inhibition of human NCI-H460 cells assessed as cell growth at 1 nM relative to untreated control; format: functional; conditions: read-out: Activity
[47] = read-out: LC50 (the source's name)

COc1ccc2c(c1)[nH]c1c(C)c(OS(=O)(=O)c3cccc4c(N(C)C)cccc34)ccc12
growth at 0.01 µM [1]: 102%
GI50 [2]: 79.6 µM
TGI [2]: > 100 µM
CC50 [2, 47]: > 100 µM
growth at 0.1 µM [3]: 98%
GI50 [4]: 7.88 µM
TGI [4]: > 100 µM
CC50 [4, 47]: > 100 µM
growth at 0.1 µM [5]: 69%
growth at 1 µM [6]: 1%
growth at 0.001 µM [7]: 107%
growth at 10 µM [8]: 30%
growth at 0.1 µM [9]: 92%
growth at 0.001 µM [10]: 97%
growth at 0.001 µM [11]: 105%
CC50 [12]: > 100 µM
growth at 0.001 µM [13]: 109%
growth at 0.1 µM [14]: 91%
growth at 1 µM [15]: 35%
growth at 0.001 µM [16]: 100%
growth at 0.001 µM [17]: 99%
GI50 [18]: 39.3 µM
TGI [18]: > 100 µM
CC50 [18, 47]: > 100 µM
growth at 0.001 µM [19]: 99%
growth at 0.01 µM [20]: 110%
GI50 [21]: 10 µM
TGI [21]: > 100 µM
CC50 [21, 47]: > 100 µM
growth at 0.1 µM [22]: 100%
growth at 0.001 µM [23]: 107%
GI50 [24]: 50.2 µM
TGI [24]: > 100 µM
CC50 [24, 47]: > 100 µM
growth at 0.001 µM [25]: 103%
growth at 0.1 µM [26]: 69%
Activity [27]: Active
growth at 1 µM [28]: 28%
growth at 0.01 µM [29]: 101%
GI50 [30]: 12.8 µM
TGI [30]: > 100 µM
CC50 [30, 47]: > 100 µM
growth at 10 µM [31]: 17%
GI50 [32]: 4.63 µM
TGI [32]: > 100 µM
CC50 [32, 47]: > 100 µM
growth at 1 µM [33]: 20%
growth at 1 µM [34]: 45%
growth at 0.001 µM [35]: 98%
GI50 [36]: 36.3 µM
TGI [36]: 93.7 µM
CC50 [36, 47]: > 100 µM
growth at 10 µM [37]: 6%
growth at 0.1 µM [38]: 99%
growth at 1 µM [39]: 13%
growth at 0.01 µM [40]: 95%
growth at 10 µM [41]: -3%
growth at 0.1 µM [42]: 100%
growth at 10 µM [43]: 6%
growth at 0.1 µM [44]: 91%
growth at 0.001 µM [45]: 88%
growth at 0.001 µM [46]: 102%
